Converted amounts (≈) assume the structure as drawn. The source made the active and inactive calls. No cut-off for these calls is given here.
Tests used:
Candida albicans [1] = experiment: Antimicrobial activity against Candida albicans isolate S at 5 ug/ml grown on Muller-Hinton agar medium after 48 hrs by disk diffusion method; type: functional
Summary of the method: (§1)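 Disk diffusion on 90-mm RPMI 1640 with 2% glucose agar or on Mueller-Hinton agar. Plates were swabbed in three directions with a yeast suspension of 1–5 × 10^6 cells/ml. Paper disks (6 mm) held 1, 5 or 25 µg drug. Zone diameters were read at 24 and 48 h; values are means of two experiments.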

Candida albicans [2] = experiment: Antimicrobial activity against Candida albicans isolate R at 1 ug/ml grown on RPMI 1640 medium after 24 hrs by disk diffusion method; type: functional; summary of the method: as §1
Candida albicans [3] = experiment: Antimicrobial activity against Candida albicans isolate R at 5 ug/ml grown on RPMI 1640 medium after 48 hrs by disk diffusion method; type: functional; summary of the method: as §1
Nakaseomyces glabratus [4] = experiment: Antimicrobial activity against Candida glabrata after 48 hrs by broth microdilution method; type: functional
Candida albicans [5] = experiment: Antimicrobial activity against Candida albicans after 48 hrs by 50% endpoint M27-A2 method; type: functional
Candida albicans [6] = experiment: Antimicrobial activity against Candida albicans after 48 hrs by broth microdilution method; type: functional
Candida albicans [7] = experiment: Antimicrobial activity against Candida albicans after 48 hrs by Etest; type: functional
Candida albicans [8] = experiment: Antimicrobial activity against Candida albicans obtained from tracheal suction of patient 5 days after admission by EUCAST microdilution method; type: functional; conditions: Trachea, 120 h
Summary of the method: (§2)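 EUCAST broth microdilution, plates read spectrophotometrically at 490 nm. MIC is the lowest dilution giving 50% growth inhibition. C. krusei […] control included in each run.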

Candida albicans [9] = experiment: Antimicrobial activity against Candida albicans isolate R at 1 ug/ml grown on RPMI 1640 medium after 48 hrs by disk diffusion method; type: functional; summary of the method: as §1
Clavispora lusitaniae [10] = experiment: Antimicrobial activity against Candida lusitaniae after 48 hrs by 50% endpoint M27-A2 method; type: functional
Candida albicans [11] = experiment: Antimicrobial activity against Candida albicans isolate C at 0.5 ug/ml after 48 hrs by agar dilution method; type: functional, organism-based
Summary of the method: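 Sabouraud agar wells contained caspofungin 0, 0.5, 1 or 2 µg/ml, or anidulafungin 0, 0.003, 0.125 or 0.5 µg/ml. Isolates were subcultured 2 days on CHROMagar. Suspensions of 1–5 × 10^6 CFU/ml in sterile water were diluted 1,500-fold, and 5 µl (about 3–15 cells) was spread per well. Growth was scored.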

Candida albicans [12] = experiment: Antimicrobial activity against Candida albicans isolate C after 48 hrs by Etest; type: functional
Summary of the method: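 Etest on RPMI 1640 agar with 2% glucose, run per the manufacturer's instructions. Index and control clinical blood isolates were tested in parallel.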

Pichia kudriavzevii [13] = experiment: Antimicrobial activity against Candida krusei after 24 hrs by M27-A3 method; type: functional
Candida albicans [14] = experiment: Antimicrobial activity against Candida albicans obtained from tracheal suction of patient 24 days after admission by EUCAST microdilution method; type: functional; conditions: Trachea, 576 h; summary of the method: as §2
Candida albicans [15] = experiment: Antimicrobial activity against Candida albicans isolate C at 2 ug/ml after 48 hrs by agar dilution method; type: functional, organism-based
Summary of the method: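 Agar dilution on Sabouraud agar with caspofungin at 0, 0.5, 1 and 2 per ml. Isolates were subcultured 2 days on CHROMagar. Suspensions of 1×10^6 to 5×10^6 CFU/ml in sterile water were diluted 1,500-fold, and approximately 3 to 15 cells were spread per agar surface. Growth or no growth was scored, with repeated testing.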

Candida albicans [16] = experiment: Antimicrobial activity against Candida albicans isolate R at 5 ug/ml grown on Muller-Hinton agar medium after 24 hrs by disk diffusion method; type: functional; summary of the method: as §1
Debaryomyces hansenii = experiment: Antimicrobial activity against Candida famata after 48 hrs by M27-A method
Candida albicans [17] = experiment: Antimicrobial activity against Candida albicans isolate R at 5 ug/ml grown on RPMI 1640 medium after 24 hrs by disk diffusion method; type: functional; summary of the method: as §1
Candida parapsilosis [18] = experiment: Antimicrobial activity against Candida parapsilosis after 48 hrs by 50% endpoint M27-A2 method; type: functional; conditions: Lodderomyces parapsilosis
Candida parapsilosis [19] = experiment: Antimicrobial activity against Candida parapsilosis after 48 hrs by M27-A method; conditions: Lodderomyces parapsilosis
Clavispora lusitaniae [20] = experiment: Antimicrobial activity against Candida lusitaniae after 48 hrs by Etest; type: functional
Candida albicans [21] = experiment: Antimicrobial activity against Candida albicans isolate S at 25 ug/ml grown on Muller-Hinton agar medium after 48 hrs by disk diffusion method; type: functional; summary of the method: as §1
Candida tropicalis [22] = experiment: Antimicrobial activity against Candida tropicalis after 48 hrs by Etest; type: functional
Candida albicans [23] = experiment: Antimicrobial activity against Candida albicans isolate S at 25 ug/ml grown on Muller-Hinton agar medium after 24 hrs by disk diffusion method; type: functional; summary of the method: as §1
Nakaseomyces glabratus [24] = experiment: Antimicrobial activity against Candida glabrata after 48 hrs by 50% endpoint M27-A2 method; type: functional
Candida albicans [25] = experiment: Antimicrobial activity against Candida albicans isolate S at 25 ug/ml grown on RPMI 1640 medium after 48 hrs by disk diffusion method; type: functional; summary of the method: as §1
Candida tropicalis [26] = experiment: Antimicrobial activity against Candida tropicalis after 48 hrs
Pichia kudriavzevii [27] = experiment: Antimicrobial activity against Candida krusei after 48 hrs by Etest; type: functional
Candida albicans [28] = experiment: Antimicrobial activity against Candida albicans obtained from urine of patient 29 days after admission by EUCAST microdilution method; type: functional; conditions: 696 h; summary of the method: as §2
Clavispora lusitaniae [29] = experiment: Antimicrobial activity against Candida lusitaniae after 48 hrs by NCCLS microdilution method; type: functional
Nakaseomyces glabratus [30] = experiment: Antimicrobial activity against Candida glabrata after 48 hrs by Etest; type: functional
Nakaseomyces glabratus [31] = experiment: Antimicrobial activity against Candida glabrata after 48 hrs by 80% endpoint M27-A2 method; type: functional
Candida albicans [32] = experiment: Antimicrobial activity against Candida albicans isolate S at 5 ug/ml grown on Muller-Hinton agar medium after 24 hrs by disk diffusion method; type: functional; summary of the method: as §1
Candida albicans [33] = experiment: Antimicrobial activity against Candida albicans obtained from urine of patient 21 days after admission by EUCAST microdilution method; type: functional; conditions: 504 h; summary of the method: as §2
Candida albicans [34] = experiment: Antimicrobial activity against Candida albicans isolate S at 1 ug/ml grown on Muller-Hinton agar medium after 48 hrs by disk diffusion method; type: functional; summary of the method: as §1
Candida parapsilosis [35] = experiment: Antimicrobial activity against Candida parapsilosis after 48 hrs by Etest; type: functional; conditions: Lodderomyces parapsilosis
Candida albicans [36] = experiment: Antimicrobial activity against Candida albicans isolate R at 25 ug/ml grown on RPMI 1640 medium after 24 hrs by disk diffusion method; type: functional; summary of the method: as §1
Nakaseomyces glabratus [37] = experiment: Antimicrobial activity against Candida glabrata after 24 hrs by M27-A3 method; type: functional
Candida albicans [38] = experiment: Antimicrobial activity against Candida albicans isolate S at 1 ug/ml grown on RPMI 1640 medium after 24 hrs by disk diffusion method; type: functional; summary of the method: as §1
[39] = tested on: Meyerozyma guilliermondii; experiment: Antimicrobial activity against Candida guilliermondii after 48 hrs by NCCLS microdilution method; type: functional
Candida tropicalis [40] = experiment: Antimicrobial activity against Candida tropicalis after 48 hrs by broth microdilution method; type: functional
Pichia kudriavzevii [41] = experiment: Antimicrobial activity against Candida krusei after 48 hrs by 50% endpoint M27-A2 method; type: functional
Candida albicans [42] = experiment: Antimicrobial activity against Candida albicans isolate S at 25 ug/ml grown on RPMI 1640 medium after 24 hrs by disk diffusion method; type: functional; summary of the method: as §1
Candida albicans [43] = experiment: Antimicrobial activity against Candida albicans isolate S at 1 ug/ml grown on RPMI 1640 medium after 48 hrs by disk diffusion method; type: functional; summary of the method: as §1

CC[C@H](C)C[C@H](C)CCCCCCCCC(=O)N[C@H]1C[C@@H](O)[C@@H](NCCN)NC(=O)[C@@H]2[C@@H](O)CCN2C(=O)[C@H]([C@H](O)CCN)NC(=O)[C@H]([C@H](O)[C@@H](O)c2ccc(O)cc2)NC(=O)[C@@H]2C[C@@H](O)CN2C(=O)[C@H]([C@@H](C)O)NC1=O [CASPOFUNGIN]
inhibition zone (IZ) (Candida albicans [1]): 20.4 mm | inhibition zone (IZ) (Candida albicans [2]): 6.2 mm | inhibition zone (IZ) (Candida albicans [3]): 6.2 mm | MIC90 (Nakaseomyces glabratus [4]): 0.5 µg/mL (≈ 0.457 µM) | MIC90 (Candida albicans [5]): 0.5 µg/mL (≈ 0.457 µM) | MIC90 (Candida albicans [6]): 0.25 µg/mL (≈ 0.229 µM) | MIC90 (Candida albicans [7]): 0.25 µg/mL (≈ 0.229 µM) | MIC (Candida albicans [8]): 0.25 µg/mL (≈ 0.229 µM) | inhibition zone (IZ) (Candida albicans [9]): 6.2 mm | MIC90 (Clavispora lusitaniae [10]): 2 µg/mL (≈ 1.83 µM) | growth inhibition (GI) (Candida albicans [11]): Active | MIC (Candida albicans [12]): 0.06 µg/mL (≈ 0.0549 µM) | MIC90 (Pichia kudriavzevii [13]): 0.25 µg/mL (≈ 0.229 µM) | MIC (Candida albicans [14]): 0.25 µg/mL (≈ 0.229 µM) | growth inhibition (GI) (Candida albicans [15]): Active | inhibition zone (IZ) (Candida albicans [16]): 8.8 mm | MIC90 (Debaryomyces hansenii): > 8 µg/mL | inhibition zone (IZ) (Candida albicans [17]): 8.6 mm | MIC90 (Candida parapsilosis [18]): 2 µg/mL (≈ 1.83 µM) | MIC90 (Candida parapsilosis [19]): 4 µg/mL (≈ 3.66 µM) | MIC90 (Clavispora lusitaniae [20]): 2 µg/mL (≈ 1.83 µM) | inhibition zone (IZ) (Candida albicans [21]): 24.9 mm | MIC90 (Candida tropicalis [22]): 0.5 µg/mL (≈ 0.457 µM) | inhibition zone (IZ) (Candida albicans [23]): 23.3 mm | MIC90 (Nakaseomyces glabratus [24]): 1 µg/mL (≈ 0.915 µM) | inhibition zone (IZ) (Candida albicans [25]): 26.4 mm | MIC90 (Candida tropicalis [26]): 0.5 µg/mL (≈ 0.457 µM) | MIC90 (Pichia kudriavzevii [27]): 1 µg/mL (≈ 0.915 µM) | MIC (Candida albicans [28]): 0.25 µg/mL (≈ 0.229 µM) | MIC90 (Clavispora lusitaniae [29]): 2 µg/mL (≈ 1.83 µM) | MIC90 (Nakaseomyces glabratus [30]): 0.25 µg/mL (≈ 0.229 µM) | MIC90 (Nakaseomyces glabratus [31]): 1 µg/mL (≈ 0.915 µM) | inhibition zone (IZ) (Candida albicans [32]): 19.2 mm | MIC (Candida albicans [33]): 1 µg/mL (≈ 0.915 µM) | inhibition zone (IZ) (Candida albicans [34]): 12.5 mm | MIC90 (Candida parapsilosis [35]): 2 µg/mL (≈ 1.83 µM) | inhibition zone (IZ) (Candida albicans [36]): 12.4 mm | MIC90 (Nakaseomyces glabratus [37]): 0.06 µg/mL (≈ 0.0549 µM) | inhibition zone (IZ) (Candida albicans [38]): 10.7 mm | MIC90 [39]: > 16 µg/mL | MIC90 (Candida tropicalis [40]): 0.25 µg/mL (≈ 0.229 µM) | MIC90 (Pichia kudriavzevii [41]): 2 µg/mL (≈ 1.83 µM) | inhibition zone (IZ) (Candida albicans [42]): 25.3 mm | inhibition zone (IZ) (Candida albicans [43]): 10.5 mm

— ChEMBL document CHEMBL1629654, “Breakthrough Aspergillus fumigatus and Candida albicans double infection during caspofungin treatment: laboratory characteristics and implication for susceptibility testing” (2009)
